# Compound activity from PubChem.
# Compounds with a hit are over-represented: about 1.4% of the library has one in this group of screens.
# TbMetRS inhib: Trypanosoma brucei MetRS inhibition | AID 624268 | purified T. brucei MetRS, ATP depletion, Kinase-Glo luminescence | inhibition, % at 11.9 µM | actives 0.4% (n = 360,000);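 active = inhibition above a per-plate cutoff of the control wells' mean inhibition plus 3 SD, cut at about 5.5% in these data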;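 also: 0% = DMSO wells median and 100% = median of wells with control inhibitor compound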
#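 Material – parasite MetRS enzyme · Medium – HEPES-MgCl2-KCl buffer plus DTT, spermine, BSA, pyrophosphatase · Reagent – ATP, methionine and E. coli bulk tRNA substrates · Times – 15 min enzyme-compound preincubation, 2 h reaction, 10 min detection, 25 °C · Measured by – luminescence of leftover ATP · Evaluation – percent inhibition relative to median high and low control wells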
# Rin1-Abl PPI inh: human Rin1-Abl interaction inhibition. P00519+Q13671. TR-FRET Rin1/Abl binding, biochemical. inhibition, % at 7.35 µM. actives 0.4% (n = 360,000); in the data active = inhibition above about 5%, passing the limit was not always enough
# UCH37 inh: inhibitors of human deubiquitinating enzyme UCH37; purified proteasome/UCH37, Ub-AMC cleavage fluorescence; inhibition, % (test concentration not listed); actives 0.33% (n = 330,000);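 active = mean inhibition over replicate wells above about 20%, limit read from the data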;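 also: 0% = compound-free wells with enzyme and 100% = wells lacking proteasome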
# Target sequence (Q9Y5K5 whole entry, looked up): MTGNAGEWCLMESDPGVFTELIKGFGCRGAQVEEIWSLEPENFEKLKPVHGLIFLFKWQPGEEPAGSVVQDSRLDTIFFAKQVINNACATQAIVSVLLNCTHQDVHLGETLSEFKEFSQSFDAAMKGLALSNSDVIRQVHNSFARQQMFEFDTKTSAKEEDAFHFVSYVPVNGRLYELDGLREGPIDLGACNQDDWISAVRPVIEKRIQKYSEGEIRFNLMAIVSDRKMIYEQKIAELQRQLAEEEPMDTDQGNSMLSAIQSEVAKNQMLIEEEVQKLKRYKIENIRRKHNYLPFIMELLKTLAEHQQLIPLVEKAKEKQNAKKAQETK
#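 System: Proteasome-associated human UCH37 deubiquitinase; Input: 0.15 nM proteasome in added enzyme buffer; Also added: Ub-AMC substrate from 1 µM stock; Incubation: 30 min compound-proteasome preincubation then 25 min substrate reaction, room temperature; Detection: fluorescence, ex 355 nm, em 460 nm; Read-out: % inhibition of Ub-AMC cleavage fluorescence; Benchmarks: no-proteasome and no-compound wells.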
# ATG4B inh: blocks human ATG4B protease cleavage of LC3 substrate; actives 0.51% (n = 340,000); AID 504462; ATG4B cleavage of LC3-PLA2, NBD-HPC fluorescence, 1 h; inhibition, % at 8.33 µM; in the data active = inhibition above about 40%
# TbMetRS confirm: Trypanosoma brucei MetRS inhibition confirmed; shares compounds with TbMetRS inhib; T. brucei MetRS enzyme, luminescence (ATP depletion); inhibition, % at 11.9 µM; actives 93% (n = 1,400); AID 624412; in the data active = inhibition above about 7%
# Jurkat cytotox: counter-screen for T. brucei MetRS inhibitors: Jurkat cell cytotoxicity; Jurkat cells viability, ATP luminescence; actives 12% (n = 1,400); shares compounds with TbMetRS inhib; AID 624413; inhibition, % at 8.3 µM; in the data active = inhibition above about 15%;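 also: 0% = vehicle and 100% = reference inhibitor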
# TbMetRS FP orth: inhibits T. brucei methionyl tRNA synthetase in orthogonal FP test. shares compounds with TbMetRS inhib. purified T. brucei MetRS, fluorescence polarization. inhibition, % at 11.9 µM. actives 44% (n = 1,400); in the data active = inhibition above about 17%;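 also: 0% = vehicle wells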
# The depositor's hits bear a star; i = inactive; · = no result shown.
SMILES,TbMetRS inhib,Rin1-Abl PPI inh,UCH37 inh,ATG4B inh,TbMetRS confirm,Jurkat cytotox,TbMetRS FP orth
O=C(CN1CCN(CCC(=O)Nc2ccccc2F)CC1)Nc1ccc(Cl)cc1,6.4*,-2,·,-1,-1,9,3
COc1cccc(C(c2c(C)[nH]n(-c3ccccc3)c2=O)c2c(C)[nH]n(-c3ccccc3)c2=O)c1O,8.1*,6,3,4,2,-2,2
CCN1C(=O)C(CC(=O)Nc2ccc(Br)cc2)N(CCCc2ccccc2)C1=S (stereo not given),66*,-2,1,24,77*,8,62*
Nc1nc2cc3ccccc3cc2[nH]c1=O,6.3*,-2,-17,7,5.8*,3,0
CCOc1ccccc1NS(=O)(=O)c1c(C)[nH]c(C)c1C(=O)N1CCCCC1,35*,-1,3,-11,57*,-5,27*
CC(Oc1ccc([N+](=O)[O-])cc1)C(=O)NCCCN1CCOCC1 (stereo not given),0,2,1,-6,·,·,·
NS(=O)(=O)c1ccc(NC(=S)NCc2cccc(Cl)c2)cc1,17*,-1,1,8,36*,29*,12
CCNC(=S)N(CCc1c(C)[nH]c2ccccc12)Cc1cccnc1,-1,6,3,-7,·,·,·
CN1C(=O)C2(NC(=O)c3ccccc3N2C)c2ccccc21 (stereo not given),0,-2,-1,10,·,·,·
CSCC[C@H](NC(=O)c1ccc(Cl)c([N+](=O)[O-])c1)c1nc2ccccc2[nH]1,56*,-3,1,-3,73*,9,43*
Cc1ccc(CCNC(=O)CCc2nc3ccccc3[nH]2)cc1,21*,-1,1,7,37*,-4,16
CCNC(=S)N=Nc1c(O)[nH]c2ccc(C(C)C)cc12,0,-6,0,-9,·,·,·
COc1ccc(C(c2oc(CO)cc(=O)c2O)c2oc(CO)cc(=O)c2O)cc1OC,0,-1,3,8,·,·,·
Cc1ccc(NC(=O)C=NOCC(=O)Nc2cc(C)cc(C)c2)cc1,24*,1,1,-2,58*,-4,41*
O=C(Cn1cnc2ccccc21)Nc1cc(C(F)(F)F)ccc1N1CCOCC1,27*,0,5,-7,43*,-2,23*
COC(=O)c1ccc(CSc2nnc(-c3ccncc3)o2)cc1,-3,1,5,-1,·,·,·
Nc1c(N(CCO)C(=O)/C=C/c2ccco2)c(=O)[nH]c(=O)n1Cc1ccccc1,0,1,0,-3,·,·,·
Cc1cc(Oc2ccc(N)cn2)ccc1Cl,-1,-1,-1,-10,·,·,·
C=C1CCC2C(C)(C(=O)O)CCCC2(C)C1CCC(CO)CCO (stereo not given),-1,-2,·,·,·,·,·
COC(=O)c1ccc(/C=C2\CCn3c2nc2cc(C(=O)O)ccc2c3=O)cc1,1,-2,i,-5,·,·,·
O=[N+]([O-])c1cc2no[n+]([O-])c2cc1N1CCCCC1,0,2,·,5,·,·,·
Cc1ccc(C)c(OCCC(=O)Nc2cccc(S(=O)(=O)NC3=NCCCCC3)c2)c1,7.0*,4,0,-6,22*,6,18*
CCOC(=O)Nc1ccc(S(=O)(=O)N2CCC(c3nc4ccccc4[nH]3)CC2)cc1,0,-1,·,·,·,·,·
COCCNC(=O)c1onc(CSc2ccc(C)c(C)c2)c1C(=O)O,0,-1,4,-3,·,·,·
COC(=O)[C@@]1(Cc2ccc(F)cc2)[C@H]2c3cc(C(=O)N4CCCC4)n(Cc4ccc(C(F)(F)F)nc4)c3C[C@H]2CN1C(=O)c1ccccc1,·,·,0,6,·,·,·
CCOC(=O)Cc1nnc(NC(=O)Nc2ccccc2)s1,16*,-4,1,-2,23*,8,15
COc1cc(CNC(=O)c2cc(-c3cc(C)cc(F)c3)n[nH]2)cc(OC)c1,0,-4,·,·,·,·,·
Cc1nc(S/C(=C\c2ccc(-c3ccc(C(=O)O)c(Cl)c3)o2)C(=O)O)n[nH]1,0,-1,19,6,·,·,·
COc1ccccc1/C=C(/C(=O)OCC(=O)Nc1ccc(N(C)C)cc1)c1ccccc1,-1,-2,2,-5,·,·,·
